Assay results reported in ChEMBL document CHEMBL2424525, “Synthesis of 3'-azido-2',3'-dideoxy-5-fluorouridine phosphoramidates and evaluation of their anticancer activity” (Eur J Med Chem, 2013).

Experiments:
Format in all cases: functional, cell-based
MCF7 = test: Cytotoxicity against human MCF7 cells after 72 hrs by SRB assay; conditions: MCF7, 72 h
Summary of the method: (§1)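 SRB assay. HeLa and KB cells were grown in RPMI 1640 and MCF-7 cells in DMEM. Cells were fixed with 50% trichloroacetic acid for 1 h at 4 °C, then washed with distilled water. Unbound dye was removed with 1% acetic acid and plates were air dried overnight. OD read at 490 nm. Survival was taken as % absorbance of untreated control. Cytarabine served as internal standard. Three independent experiments.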

KB = test: Cytotoxicity against human KB cells after 72 hrs by SRB assay; summary of the method: as §1
HeLa = test: Cytotoxicity against human HeLa cells after 72 hrs by SRB assay; summary of the method: as §1

Compound | IC50 (MCF7) [µM] | IC50 (KB) [µM] | IC50 (HeLa) [µM]
[N-]=[N+]=N[C@H]1C[C@H](n2cc(F)c(=O)[nH]c2=O)O[C@@H]1CO | 10.3 | 8.11 | 11.1
[N-]=[N+]=NCCCCNP(=O)(OC[C@H]1O[C@@H](n2cc(F)c(=O)[nH]c2=O)C[C@@H]1N=[N+]=[N-])Oc1ccc(Cl)cc1 (stereo not given in full) | 22.4 | 46.6 | 35.5
COC(=O)[C@H](C)NP(=O)(OC[C@H]1O[C@@H](n2cc(F)c(=O)[nH]c2=O)C[C@@H]1N=[N+]=[N-])Oc1ccc(Cl)cc1 (stereo not given in full) | 38.4 | > 100 | 38.4
CNP(=O)(OC[C@H]1O[C@@H](n2cc(F)c(=O)[nH]c2=O)C[C@@H]1N=[N+]=[N-])Oc1ccc(Cl)cc1 (stereo not given in full) | 4.42 | 8.64 | 8.43
CCNP(=O)(OC[C@H]1O[C@@H](n2cc(F)c(=O)[nH]c2=O)C[C@@H]1N=[N+]=[N-])Oc1ccc(Cl)cc1 (stereo not given in full) | 1.88 | 1.64 | 1.64
[N-]=[N+]=N[C@H]1C[C@H](n2cc(F)c(=O)[nH]c2=O)O[C@@H]1COP(=O)(NCC(F)(F)F)Oc1ccc(Cl)cc1 (stereo not given in full) | 23.9 | 40.5 | 43.9
CCCNP(=O)(OC[C@H]1O[C@@H](n2cc(F)c(=O)[nH]c2=O)C[C@@H]1N=[N+]=[N-])Oc1ccc(Cl)cc1 (stereo not given in full) | 27.2 | 26.9 | 25.9
C=CCNP(=O)(OC[C@H]1O[C@@H](n2cc(F)c(=O)[nH]c2=O)C[C@@H]1N=[N+]=[N-])Oc1ccc(Cl)cc1 (stereo not given in full) | 10.4 | 8.59 | 9.98
C#CCNP(=O)(OC[C@H]1O[C@@H](n2cc(F)c(=O)[nH]c2=O)C[C@@H]1N=[N+]=[N-])Oc1ccc(Cl)cc1 (stereo not given in full) | 5.41 | 3.81 | 4.21
[N-]=[N+]=NCCCNP(=O)(OC[C@H]1O[C@@H](n2cc(F)c(=O)[nH]c2=O)C[C@@H]1N=[N+]=[N-])Oc1ccc(Cl)cc1 (stereo not given in full) | 33.1 | 99.3 | 96.2
CCCCNP(=O)(OC[C@H]1O[C@@H](n2cc(F)c(=O)[nH]c2=O)C[C@@H]1N=[N+]=[N-])Oc1ccc(Cl)cc1 (stereo not given in full) | 41.8 | 38.7 | 32.9
Nc1ccn([C@@H]2O[C@H](CO)[C@@H](O)[C@@H]2O)c(=O)n1 [CYTARABINE] | – | – | 3.54
O=c1[nH]c(=O)n([C@H]2C[C@H](O)[C@@H](CO)O2)cc1F [FLOXURIDINE] | 12.2 | 8.69 | 6.5
O=c1[nH]cc(F)c(=O)[nH]1 [FLUOROURACIL] | 6.53 | 4.84 | 6.23
